In ChEMBL document CHEMBL1145431, “Improved anti-osteoporosis potency and reduced endometrial membrane hyperplasia during hormone replacement therapy with estrogen-RGD peptide conjugates” (2007):
Where a SMILES comes first, the peptide text is derived from it. The star is where a group is joined. X1 = C[C@]12CC[C@@H]3c4ccc(OCC(=O)*)cc4CC[C@H]3[C@@H]1CCC2O

Columns and labels:
Mus musculus [1] = test: Effect on lenght of femur in mouse at 0.110 mmol/kg, po; assay type: functional
In short: (§1)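 Female Kuiming mice (7 weeks old, 30.7 ± 3.1 g) under abdominal OVX, sham group abdominorotomy only. From day 5 after surgery, dosed orally once daily for 4 weeks at 110.3 × 10-3 mmol/kg in 0.5% CMC (0.2 mL), vehicle group CMC alone. Blood drawn retro-orbitally, then left femur and organs removed under pentobarbital (40.0 mg/kg, i.p.).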

Mus musculus [2] = test: Effect on serum calcium level in mouse at 0.1103 mmol/kg, ip; assay type: functional
In short: (§2)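 OVX Kuiming mice dosed i.p. daily for 4 weeks in 0.5% CMC. Blood taken retro-orbitally on the day after the last dose, stood 30 min, spun at 3000 g for 20 min, serum stored at -20 °C. Calcium by o-methylphenolphthalein complexone, phosphorus by molybdenum blue, ALP by activity with disodium phenylphosphate substrate.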

Mus musculus [3] = test: Effect on serum phosphorous level in mouse at […] mmol/kg, ip; assay type: functional; in short: as §2
Mus musculus [4] = test: Effect on femur ash weight in mouse at 0.1103 mmol/kg, po; assay type: functional; in short: as §1
Mus musculus [5] = test: Effect on calcium level in mouse femur at 0.055 mmol/kg, ip; assay type: functional
In short: (§3)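 Dose-response in OVX Kuiming mice, i.p. daily for 4 weeks in 0.5% CMC at 11.03, 55.15 or 110.3 × 10-3 mmol/kg. Left femur: length, then defatting, drying at 120 °C for 6 h (dry weight), ashing at 800 °C for 8 h. Ash/dry ratio gives mineral content. Ash Ca and P measured colorimetrically. Liver, lung and spleen weighed directly. n = 12, ANOVA.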

Mus musculus [6] = test: Effect on mineral content in ovariectomized mouse at 0.1103 mmol/kg, ip once daily for 4 weeks; assay type: functional
In short: (§4)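 Female Kuiming mice (7 weeks, 30.7 ± 3.1 g) ovariectomized, sham group abdominorotomy. From day 5, i.p. once daily for 4 weeks at 110.3 × 10-3 mmol/kg in 0.5% CMC. Left femur cleaned, length measured, defatted in chloroform-methanol (2:1, 2 × 3 h), dried 120 °C 6 h for dry weight, ashed 800 °C 8 h. Mineral content = ash/dry weight. Ash dissolved in 6 N HCl and diluted. Ca by o-methylphenolphthalein complexone, P by molybdenum blue. Lungs and livers weighed directly.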

Mus musculus [7] = test: Effect on mineral content in mouse at 0.1103 mmol/kg, po; assay type: functional; in short: as §1
Mus musculus [8] = test: Increase in body weight in ovariectomized mouse at 0.1103 mmol/kg, ip once daily for 4 weeks; assay type: functional
In short: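 Female Kuiming mice (30.7 ± 3.1 g) underwent abdominal OVX; the sham group had abdominorotomy only. From day 5 after surgery, i.p. dosing once daily for 4 weeks at 110.3 × 10-3 mmol/kg in aqueous 0.5% CMC. Body weight was recorded on the day of the last administration.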

Mus musculus [9] = test: Effect on serum ALP level in mouse at 0.011 mmol/kg, ip; assay type: functional
In short: (§5)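 Dose-response in OVX Kuiming mice, i.p. daily for 4 weeks in 0.5% CMC at 11.03, 55.15 or 110.3 × 10-3 mmol/kg. Serum from retro-orbital blood (3000 g, 20 min). Calcium by o-methylphenolphthalein complexone, phosphorus by molybdenum blue, ALP by activity on disodium phenylphosphate. n = 12, ANOVA.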

Mus musculus [10] = test: Effect on uterus weight in mouse at 0.011 mmol/kg, ip; assay type: functional
In short: (§6)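 Dose study in abdominally ovariectomized female Kuiming mice (30.7 ± 3.1 g). Daily i.p. dosing in aqueous 0.5% CMC from day 5 after surgery for 4 weeks, at 110.3, 55.15 or 11.03 × 10-3 mmol/kg. Liver, lung, spleen and uterus were removed after pentobarbital euthanasia and weighed. n = 12, ANOVA, p < 0.05.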

Mus musculus [11] = test: Effect on lung weight in mouse at 0.011 mmol/kg, ip; assay type: functional; in short: as §3
Mus musculus [12] = test: Effect on serum calcium level in ovariectomized mouse at 0.1103 mmol/kg, ip once daily for 4 weeks; assay type: functional; in short: as §2
Mus musculus [13] = test: Effect on liver weight in mouse at 0.011 mmol/kg, ip; assay type: functional; in short: as §3
Mus musculus [14] = test: Effect on serum phosphorous Concentration in mouse at 0.110 mmol/kg, po; assay type: functional
In short: (§7)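 Oral OVX Kuiming mouse model, dosed daily for 4 weeks at 110.3 × 10-3 mmol/kg in 0.5% CMC. Retro-orbital blood stood 30 min at room temperature and was spun at 3000 g for 20 min. Serum kept at -20 °C. Calcium read by o-methylphenolphthalein complexone, phosphorus by molybdenum blue, ALP by activity on disodium phenylphosphate substrate.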

Mus musculus [15] = test: Effect on dry weight of femurs in ovariectomized mouse at 0.1103 mmol/kg, ip once daily for 4 weeks; assay type: functional, Femur; in short: as §4
Mus musculus [16] = test: Effect on lung weight in ovariectomized mouse at 0.1103 mmol/kg, ip once daily for 4 weeks; assay type: functional; in short: as §4
Mus musculus [17] = test: Effect on phosphorus level in mouse at 0.110 mmol/kg, po; assay type: functional; in short: as §1
Mus musculus [18] = test: Effect on spleen weight in ovariectomized mouse at 0.1103 mmol/kg, ip once daily for 4 weeks; assay type: functional
In short: (§8)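 Female Kuiming mice (7 weeks old, 30.7 ± 3.1 g), abdominal OVX under pentobarbital (40.0 mg/kg i.p.). From day 5 after surgery, i.p. injection once daily for 4 weeks, compound in aqueous 0.5% CMC prepared just before use. The day after the last dose, mice were anesthetized and killed, and lungs, livers, spleens and uteri were removed and weighed directly. n = 12, ANOVA, p < 0.05.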

Mus musculus [19] = test: Effect on spleen weight in mouse at 0.055 mmol/kg, ip; assay type: functional; in short: as §3
Mus musculus [20] = test: Effect on serum calcium level in mouse at 0.1103 mmol/kg, po; assay type: functional; in short: as §7
Mus musculus [21] = test: Effect on dry weight of femur in recipient mouse at 0.011 mmol/kg, ip; assay type: functional; in short: as §3
Mus musculus [22] = test: Effect on femur length in ovariectomized mouse at 0.1103 mmol/kg, ip once daily for 4 weeks; assay type: functional; in short: as §4
Mus musculus [23] = test: Effect on calcium level in ovariectomized mouse at 0.1103 mmol/kg, ip once daily for 4 weeks; assay type: functional; in short: as §4
Mus musculus [24] = test: Effect on serum ALP level in mouse at 0.055 mmol/kg, ip; assay type: functional; in short: as §5
Mus musculus [25] = test: Effect on calcium level in mouse femur at 0.011 mmol/kg, ip; assay type: functional; in short: as §3
Mus musculus [26] = test: Effect on serum calcium level in mouse at 0.055 mmol/kg, ip; assay type: functional; in short: as §5
Mus musculus [27] = test: Effect on uterus weight in mouse at 0.055 mmol/kg, ip; assay type: functional; in short: as §6
Mus musculus [28] = test: Effect on dry weight of femurs in recipient mouse at 0.055 mmol/kg, ip; assay type: functional, Femur; in short: as §3
Mus musculus [29] = test: Effect on liver weight in mouse at 0.1103 mmol/kg, po; assay type: functional; in short: as §1
Mus musculus [30] = test: Effect on liver weight in ovariectomized mouse at 0.110 mmol/kg, ip once daily for 4 weeks; assay type: functional; in short: as §4
Mus musculus [31] = test: Effect on femur ash weight in recipient mouse at 0.011 mmol/kg, ip; assay type: functional; in short: as §3
Mus musculus [32] = test: Effect on uterus weight in ovariectomized mouse at 0.1103 mmol/kg, ip once daily for 4 weeks; assay type: functional; in short: as §8
Mus musculus [33] = test: Effect on femur ash weight in ovariectomized mouse at 0.1103 mmol/kg, ip once daily for 4 weeks; assay type: functional; in short: as §4
Mus musculus [34] = test: Effect on serum phosphorous level in mouse at 0.011 mmol/kg, ip; assay type: functional; settings: in the assay text read “0.11 mmol/kg” for “0.011 mmol/kg”; in short: as §5

SMILES | Activity (Mus musculus [1]) [cm] | Activity (Mus musculus [2]) [mmol/L] | Activity (Mus musculus [3]) [mmol/L] | Activity (Mus musculus [4]) [mg] | Activity (Mus musculus [5]) [%] | Ratio (Mus musculus [6]) | Ratio (Mus musculus [7]) [%] | Activity (Mus musculus [8]) [g] | Activity (Mus musculus [9]) [U/L] | Activity (Mus musculus [10]) [mg] | Activity (Mus musculus [11]) [mg] | Activity (Mus musculus [12]) [mmol/L] | Activity (Mus musculus [13]) [g] | Activity (Mus musculus [14]) [mmol/L] | Activity (Mus musculus [15]) [mg] | Activity (Mus musculus [16]) [mg] | Activity (Mus musculus [17]) [%] | Activity (Mus musculus [18]) [mg] | Activity (Mus musculus [19]) [mg] | Activity (Mus musculus [20]) [mmol/L] | further results
CC(C)[C@H](NC(=O)[C@H](CC(=O)O)NC(=O)CNC(=O)[C@H](CCCNC(=N)N)NC(=O)COc1ccc2c(c1)CC[C@@H]1[C@@H]2CC[C@]2(C)C(O)CC[C@@H]12)C(=O)O (some centres not stated) (X1-RGDV-OH) | 1.614 | 2.005 | 1.6 | 33.7 | 57.13 | 0.63 | 51.9 | 35.2 | 38.5 | 55.7 | 188 | 2.003 | 1.48 | 1.61 | 63.7 | 162 | 24.997 | 132 | 140 | 2.04 | Activity (Mus musculus [21]): 50.9 mg; Activity (Mus musculus [22]): 1.64 cm; Activity (Mus musculus [23]): 58.35%; Activity (Mus musculus [24]): 32.786 U/L; Activity (Mus musculus [25]): 42.1%; Activity (Mus musculus [26]): 2.084 mmol/L; Activity (Mus musculus [27]): 57.6 mg; Activity (Mus musculus [28]): 57.5 mg; Activity (Mus musculus [29]): 1.337 g; Activity (Mus musculus [30]): 1.363 g; Activity (Mus musculus [31]): 20.6 mg; Activity (Mus musculus [32]): 50.3 mg; Activity (Mus musculus [33]): 40 mg; Activity (Mus musculus [34]): 1.6 mmol/L
C[C@]12CC[C@@H]3c4ccc(OCC(=O)N[C@@H](CCCNC(=N)N)C(=O)NCC(=O)N[C@@H](CC(=O)O)C(=O)N[C@@H](CO)C(=O)O)cc4CC[C@H]3[C@@H]1CCC2O (some centres not stated) (X1-RGDS-OH) | 1.635 | 2.014 | 1.599 | 30.4 | 52.1 | 0.582 | 52.2 | 35.2 | 40.3 | 52.8 | 181 | 2.004 | 1.42 | 1.6 | 63.4 | 173 | 24.994 | 124 | 136 | 2.03 | Activity (Mus musculus [21]): 48.8 mg; Activity (Mus musculus [22]): 1.642 cm; Activity (Mus musculus [23]): 54.885%; Activity (Mus musculus [24]): 33.616 U/L; Activity (Mus musculus [25]): 41.5%; Activity (Mus musculus [26]): 2.047 mmol/L; Activity (Mus musculus [27]): 48.6 mg; Activity (Mus musculus [28]): 56.3 mg; Activity (Mus musculus [29]): 1.329 g; Activity (Mus musculus [30]): 1.377 g; Activity (Mus musculus [31]): 18.1 mg; Activity (Mus musculus [32]): 42.5 mg; Activity (Mus musculus [33]): 37 mg; Activity (Mus musculus [34]): 1.599 mmol/L
C[C@]12CC[C@@H]3c4ccc(OCC(=O)N[C@@H](CCCNC(=N)N)C(=O)NCC(=O)N[C@@H](CC(=O)O)C(=O)N[C@@H](Cc5ccccc5)C(=O)O)cc4CC[C@H]3[C@@H]1CCC2O (some centres not stated) (X1-RGDF-OH) | 1.626 | 2.015 | 1.605 | 28.7 | 54.493 | 0.585 | 52.5 | 33.1 | 38.6 | 60.6 | 174 | 2.005 | 1.57 | 1.6 | 64.2 | 169 | 25.532 | 131 | 123 | 2.04 | Activity (Mus musculus [21]): 46.9 mg; Activity (Mus musculus [22]): 1.635 cm; Activity (Mus musculus [23]): 56.69%; Activity (Mus musculus [24]): 33.746 U/L; Activity (Mus musculus [25]): 42.9%; Activity (Mus musculus [26]): 2.04 mmol/L; Activity (Mus musculus [27]): 55.3 mg; Activity (Mus musculus [28]): 53.9 mg; Activity (Mus musculus [29]): 1.339 g; Activity (Mus musculus [30]): 1.395 g; Activity (Mus musculus [31]): 20.8 mg; Activity (Mus musculus [32]): 55.4 mg; Activity (Mus musculus [33]): 35.8 mg; Activity (Mus musculus [34]): 1.605 mmol/L
